Assay outcomes: PubChem, several laboratories
core dimer inh = HCV core protein dimerization inhibition. actives 0.33% (n = 300,000). AID 1899. TR-FRET GST/Flag-core106 dimerization, 1536-well. inhibition, % at 5 µM;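 active = inhibition above the mean of all tested compounds plus 3 SD, set per screening campaign, cut at about 45% in these data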
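Assay system – GST-tagged and Flag-tagged HCV core protein residues 1-106 · Quantity – core106 proteins, GST 13.5 nM and Flag 17 nM · Benchmarks – unlabelled core106 and no-GST-core106 wells · Read-out basis – percent inhibition of core106 dimerization signal · Detection – time-resolved FRET, ex 340 nm, em 617 and 671 nm · Schedule – 4 h at 22.5 °C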
MEX-5 binding = C. elegans MEX-5 TCR-2 RNA binding activity | MEX-5/FITC-TCR2 RNA binding, fluorescence polarization; stronger effect = lower value | Q9XUB2 | actives 0.38% (n = 300,000) | activity score (negative = inhibition of binding), % at 10 µM;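 active = inhibition past about -25% in most replicates, and total fluorescence under double the plate's negative control median, limit read from the data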
Target sequence (Q9XUB2 whole entry, looked up): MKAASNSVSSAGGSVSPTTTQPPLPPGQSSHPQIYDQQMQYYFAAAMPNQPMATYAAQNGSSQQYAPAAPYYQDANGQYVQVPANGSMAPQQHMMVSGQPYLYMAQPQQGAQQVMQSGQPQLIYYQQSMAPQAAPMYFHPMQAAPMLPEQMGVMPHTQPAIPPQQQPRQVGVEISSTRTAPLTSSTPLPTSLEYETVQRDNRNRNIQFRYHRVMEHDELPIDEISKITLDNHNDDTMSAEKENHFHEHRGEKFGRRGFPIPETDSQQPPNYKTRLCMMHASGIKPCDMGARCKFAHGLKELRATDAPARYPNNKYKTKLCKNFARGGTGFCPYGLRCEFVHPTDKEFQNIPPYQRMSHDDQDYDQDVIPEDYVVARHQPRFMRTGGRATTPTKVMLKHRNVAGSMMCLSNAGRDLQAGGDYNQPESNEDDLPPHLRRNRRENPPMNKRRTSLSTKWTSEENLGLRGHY
HCV NS3 hel inh = inhibitors of Hepatitis C virus NS3 helicase. NS3 helicase DNA unwinding, Cy5 molecular beacon fluorescence. inhibition, % at 10.9 µM. actives 0.56% (n = 290,000). AID 1800;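 active = inhibition above the mean of all tested compounds plus 3 SD, set per campaign, cut at about 35% in these data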
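System: NS3 helicase fragment of HCV / Schedule: 1 h at 25 °C / Control set: DMSO alone as 0% and 110 µM thioflavine S as 100% / Reagent: Cy5/quencher beacon DNA duplex and ATP to start / Technique: Cy5 fluorescence / Replication: singlicate / Evaluation: % inhibition of end-to-start signal ratio versus controls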
EBNA-1 inhibitor = blocks EBNA-1 binding to DNA; EBNA-1 DNA binding, fluorescence polarization; inhibition, % at 14.8 µM; actives 0.34% (n = 300,000); in the data active = inhibition above about 28%
EBV gp42 block = inhibitors of Epstein-Barr virus glycoprotein 42. Fluorescence polarization binding assay, mP read-out. inhibition, % (tested at 21.74 µM). Q1HVG2. actives 0.42% (n = 220,000); in the data active = inhibition above about 50%
ZTA counter = ZTA (EBV) inhibition in EBNA-1 counter-screen; ZTA-DNA binding, fluorescence polarization; inhibition, % at 11 µM; actives 0.15% (n = 320,000); AID 2234; in the data active = inhibition above about 33%
Target sequence (P03206 whole entry, looked up): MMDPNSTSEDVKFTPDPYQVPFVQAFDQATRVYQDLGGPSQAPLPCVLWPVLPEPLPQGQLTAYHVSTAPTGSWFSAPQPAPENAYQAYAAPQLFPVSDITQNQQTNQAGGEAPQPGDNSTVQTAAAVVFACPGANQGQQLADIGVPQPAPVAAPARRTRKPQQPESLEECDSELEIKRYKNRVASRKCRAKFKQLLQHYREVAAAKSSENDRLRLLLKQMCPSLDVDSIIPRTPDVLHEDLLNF
NS3 helicase cf = HCV NS3 helicase inhibition, confirmation assay. inhibition, % at 10.9 µM. shares compounds with HCV NS3 hel inh. NS3 helicase DNA unwinding, Cy5 molecular beacon fluorescence. actives 31% (n = 1,600);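 active = inhibition above the mean of all tested compounds plus 3 SD, cutoff set per campaign, cut at about 36% in these data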
FID counter trip = counter-screen for HCV NS3 helicase inhibitors: DNA intercalator displacement | AID 1945 | DNA fluorescent intercalator displacement, fluorescence | actives 4% (n = 1,600) | inhibition, % at 7.9 µM | shares compounds with HCV NS3 hel inh; in the data active = inhibition above about 37%;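 also: higher means more displacement of ethidium bromide from the DNA hairpin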
DNA FID DR = DNA intercalator displacement in dose response; IC50, µM; fluorescent intercalator displacement from DNA, fluorescence; 120 tested, under 10 active; AID 2172; shares compounds with HCV NS3 hel inh; call rule not given here
Each line names hits and unclear results; the compound was inactive in the other large screens (follow-up assays come after a bar, where shown). Hits are enriched below; roughly 1.7% of the tested compounds scored in any of these assays.

O=C(Nc1cccnc1)c1ccc2nc(-c3ccccc3)c(-c3ccccc3)nc2c1	none
Cc1ccc(S(=O)(=O)Nc2cc(C(=O)O)ccc2N2CCCCC2)cc1	HCV NS3 hel inh 75 | NS3 helicase cf inactive | FID counter trip inactive
Cc1cc(C)c2c(N)c(C(=O)c3ccc(Cl)c(Cl)c3)sc2n1	none
O=C(O)c1c(C(=O)N2N=C3/C(=C/c4ccccc4)CCCC3C2c2ccccc2)cccc1[N+](=O)[O-] (stereo unspecified)	HCV NS3 hel inh 49 | NS3 helicase cf 69 | FID counter trip inactive
Cn1c(SCC(=O)c2ccc(-c3ccccc3)cc2)nnc1-c1ccco1	HCV NS3 hel inh 68 | NS3 helicase cf inactive | FID counter trip inactive
Nc1ccc(C(=O)CC(=O)Nc2ccc(Cl)cc2)cc1	none (no result: EBV gp42 block)
O=C(Oc1ccc(NC(=O)c2cc3c(cc2Br)OCO3)cc1)c1ccccc1	none | NS3 helicase cf inactive | FID counter trip inactive
Cc1cc(-c2ccc(C(C)C)c(S(=O)(=O)N3CCC(C)CC3)c2)on1	none (no result: EBV gp42 block)
COc1ccc(Nc2cc(Nc3cccc(OC)c3)ncn2)cc1	none (no result: EBV gp42 block)
CCOc1cc(C=O)ccc1OCCn1c([N+](=O)[O-])cnc1C	none (no result: EBV gp42 block)
COc1ccc(OC)c(C2Nc3c(Cl)ccc(C(=O)O)c3C3C=CCC32)c1 (stereo unspecified)	none
Cc1ccc(F)c(NC(=S)Nc2cccc3ccccc23)c1	HCV NS3 hel inh 51.6 (no result: EBV gp42 block) | NS3 helicase cf inactive | FID counter trip inactive
COc1ccc(-n2c(SCC(=O)Nc3ccc(C(=O)O)cc3)nnc2-c2cccs2)cc1	HCV NS3 hel inh 64 | NS3 helicase cf inactive | FID counter trip inactive
COc1ccc(CCNc2nc(-c3ccncc3)cs2)cc1OC	none
O=C(O)CCn1c(SCCOc2ccccc2)nc2ccccc21	HCV NS3 hel inh 41 (no result: EBV gp42 block) | NS3 helicase cf inactive | FID counter trip inactive
COc1cccc2c1NC(C(=O)O)C1CC=CC21 (stereo unspecified)	MEX-5 binding -76, HCV NS3 hel inh 58, EBV gp42 block 63, ZTA counter 38 | NS3 helicase cf 93 | FID counter trip inactive
O=C(NCCOc1ccccc1F)c1ccc2c(=O)n3c(nc2c1)CCC3	none (no result: core dimer inh, MEX-5 binding, HCV NS3 hel inh, EBNA-1 inhibitor, EBV gp42 block)
COc1ccc(CNCc2cc3c(cc2[N+](=O)[O-])OCO3)cc1	HCV NS3 hel inh 40 (no result: EBV gp42 block) | NS3 helicase cf inactive | FID counter trip inactive
CC(C)(CO)NC(=O)c1ccc2nc(Cc3cccc(Cl)c3)oc2c1	none (no result: EBV gp42 block)
COc1cc2cc3c(N)c(C(=O)Nc4sc(C)c(C)c4C#N)sc3nc2cc1OC	HCV NS3 hel inh 37 | NS3 helicase cf 50 | FID counter trip inactive | DNA FID DR inactive
Cc1ccc(/C(O)=C2/C(=O)C(=O)N(c3ccccn3)C2c2ccc([N+](=O)[O-])cc2)cc1 (stereo unspecified)	HCV NS3 hel inh 36.1 (no result: EBV gp42 block) | NS3 helicase cf inactive | FID counter trip inactive
CCC(C)c1ccc(OCC(=O)Nc2ccc3c(c2)C(=O)NC3=O)cc1 (stereo unspecified)	none (no result: EBV gp42 block)
Cc1[nH]n(C(N)=S)c(=O)c1N=Nc1cccc(C(F)(F)F)c1	none (no result: EBV gp42 block)
CC(C)C[C@H](NC(=O)[C@H](Cc1ccccc1)n1c(=O)[nH]c2ccccc2c1=O)C(=O)N1CCC[C@@H]1C(=O)O	HCV NS3 hel inh 39 (no result: EBV gp42 block) | NS3 helicase cf inactive | FID counter trip inactive
CCCC(=O)Nc1cccc(NC(=O)c2ccc([N+](=O)[O-])cc2Cl)c1	HCV NS3 hel inh 53 | NS3 helicase cf inactive | FID counter trip inactive
Cc1ccc(C(=O)C2=C(O)C(=O)N(Cc3ccco3)C2c2cccc(Cl)c2)o1 (stereo unspecified)	HCV NS3 hel inh 74 (no result: EBV gp42 block) | NS3 helicase cf 71 | FID counter trip inactive | DNA FID DR inactive
COc1ccccc1/C=C/C(=O)N1CCN(S(=O)(=O)c2cc(C)ccc2C)CC1	none (no result: core dimer inh, MEX-5 binding, HCV NS3 hel inh, EBNA-1 inhibitor, EBV gp42 block)
CCC(=Nc1ccc(N)cc1)C1=C(O)C(C(=O)OC)C(C)(C)CC1=O (stereo unspecified)	HCV NS3 hel inh 47.0 | NS3 helicase cf inactive | FID counter trip inactive
CCOC(=O)c1sc2nc3c(SCCC(=O)O)cc(C(=O)c4cc(OC)ccc4O)cn3c(=O)c2c1C	HCV NS3 hel inh 40, EBV gp42 block 79 (no result: core dimer inh, EBNA-1 inhibitor, ZTA counter) | NS3 helicase cf 83 | FID counter trip inactive | DNA FID DR inactive
Cc1ccc(S(=O)(=O)NC(=O)Nc2ccc(N(C)C)cc2)cc1	HCV NS3 hel inh 51, EBNA-1 inhibitor active, ZTA counter active (no result: EBV gp42 block) | NS3 helicase cf 70 | FID counter trip inactive
Cc1ccc2nc(-c3ccc(NC(=O)CCN4C(=O)c5ccccc5C4=O)cc3)sc2c1	none
COc1ccccc1OCCCOc1cccc(/C=C2\SC(=O)NC2=O)c1	HCV NS3 hel inh 44 (no result: EBV gp42 block) | NS3 helicase cf 68 | FID counter trip inactive | DNA FID DR inactive
Cc1cc(NS(=O)(=O)c2ccc(NC(=O)/C=C/c3c(F)cccc3Cl)cc2)no1	none (no result: EBV gp42 block)
Cc1cc(NS(=O)(=O)c2ccc(NC(=O)/C=C/c3c(F)cccc3Cl)cc2)nc(C)n1	HCV NS3 hel inh 36.4 (no result: EBV gp42 block) | NS3 helicase cf inactive | FID counter trip inactive
CCOCCCn1c(=S)[nH]c2cc(C(=O)NC3CCCC(C)C3C)ccc2c1=O (stereo unspecified)	none (no result: EBV gp42 block)
Cc1ccc(/C=C2\Oc3c(ccc(O)c3CN3CCN(C)CC3)C2=O)cc1	MEX-5 binding inconclusive
CCC(C)n1c(SCC(=O)NC2CCS(=O)(=O)C2)nc2ccccc2c1=O (stereo unspecified)	none (no result: HCV NS3 hel inh, EBV gp42 block)
S=C(NCC1CCCO1)c1ccc(Br)cc1 (stereo unspecified)	none (no result: EBV gp42 block)
Cc1cc(OCc2nn[nH]n2)c2c(C)c(Cc3ccccc3)c(=O)oc2c1	HCV NS3 hel inh 69 | NS3 helicase cf 62 | FID counter trip inactive
CCCc1cc(=O)oc2cc(C)cc(OCC(=O)Nc3cccnc3)c12	none (no result: EBV gp42 block)
COc1cc(C2C(C#N)=C(C)NC(C)=C2C#N)cc(OC)c1OC	none
Cc1cccc(N(CC(=O)Nc2cccnc2)S(C)(=O)=O)c1	none
CC(C)CSC1=NSC2=NC(=O)/C(=C\c3ccccc3)C(=N)N12	HCV NS3 hel inh 43.4 | NS3 helicase cf 68.5 | FID counter trip inactive
COc1ccc(C(=O)CSc2nnc(-c3cccs3)n2-c2ccccc2)cc1	none
COc1ccc(C(=O)Nc2ccc(NC(=O)CSc3nnc(-c4ccncc4)n3C)cc2)cc1	HCV NS3 hel inh 36 (no result: EBV gp42 block) | NS3 helicase cf inactive | FID counter trip inactive
O=C(O)CSc1cc(NS(=O)(=O)c2ccc(Br)cc2)c2ccccc2c1O	MEX-5 binding -71, HCV NS3 hel inh 55 (no result: EBV gp42 block) | NS3 helicase cf 70 | FID counter trip inactive
CNc1ccc(Br)cc(C(=O)/C=C/c2cccc(Cl)c2Cl)c1=O	HCV NS3 hel inh 37 (no result: core dimer inh, MEX-5 binding, EBNA-1 inhibitor, ZTA counter) | NS3 helicase cf 68 | FID counter trip inactive | DNA FID DR inactive
Cc1ccc(-c2nc3c(c(=O)c4ccccc4n3C)c(=O)n2Cc2ccco2)cc1	HCV NS3 hel inh 38 | NS3 helicase cf inactive | FID counter trip inactive
